An excerpt weighted towards active compounds, which were near 4.2% of everything screened.
PfM18AAP inh – PfM18AAP enzyme inhibition. actives 1.2% (n = 290,000). recombinant PfM18AAP, H-Glu-NHMec fluorogenic cleavage. inhibition, % at 7.35 µM. AID 1822;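 active = inhibition above the campaign mean inhibition over all tested compounds plus 3 SD, cut at about 28% in these data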;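 also: 0% = plate median of test compound wells and 100% = 2 mM ZnCl2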
Fh CTSL1 inh – blocks F. hepatica cathepsin L1 in PFM18AAP counter-screen; inhibition, % at 5.96 µM; recombinant F. hepatica cathepsin L1, Z-Leu-Arg-MCA fluorescence; actives 0.49% (n = 300,000);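 active = inhibition above the mean of all tested compounds plus 3 SD, set per screening campaign, cut at about 17% in these data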;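 also: 0% = plate median of test compound wells and 100% = 1 µM Z-Phe-Ala-diazomethylketone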
SENP1 FRET inh – blocks the human SENP1 SUMO protease catalytic domain; recombinant SENP1 catalytic domain, CyPet-SUMO1-YPet FRET cleavage; inhibition, % at 10 µM; actives 0.21% (n = 360,000);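 active = inhibition at least 30% at 10 µM, raw YFP signal under a set limit, fluorescence ratio 0.5 to 1.5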;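 also: 0% = enzyme with DMSO and 100% = no enzyme wells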
Target sequence (Q9P0U3 419-644 limits assumed): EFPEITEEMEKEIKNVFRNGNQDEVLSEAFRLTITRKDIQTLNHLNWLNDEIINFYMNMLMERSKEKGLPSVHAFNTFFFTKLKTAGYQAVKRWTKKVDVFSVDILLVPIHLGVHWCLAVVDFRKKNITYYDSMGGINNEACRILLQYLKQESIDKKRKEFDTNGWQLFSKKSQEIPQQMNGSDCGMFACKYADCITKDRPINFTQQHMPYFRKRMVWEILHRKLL
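material = recombinant human SENP1 catalytic domain, His6-tagged | quantity = 20 pM enzyme | reagent = 25 nM SUMO1 FRET substrate | compound dosing = 10 µM single point, 0.5% DMSO | timing = 50 min enzyme reaction, room temperature, light-protected | detection = FRET, CFP and YFP emission | control set = no-enzyme low, enzyme-DMSO high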
HDAC3 inh – blocks human histone deacetylase 3; O15379; recombinant HDAC3, fluorogenic peptide/trypsin coupled, fluorescence; inhibition, % at 8.3 µM; actives 0.15% (n = 320,000); AID 2718; in the data active = inhibition above about 26%, passing the limit was not always enough
AHR activator – activates the human aryl hydrocarbon receptor; P35869; AHR-responsive luciferase reporter cells, luminescence; activation, % at 5 µM; actives 2.5% (n = 320,000); AID 2796; in the data active = activation above about 47%;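 also: 0% = vehicle wells and 100% = reference agonist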
GAA850 FXN act – frataxin GAA850 promoter activation. HEK293 lucGAA850 FXN promoter luciferase reporter, 24 h; percent of 10 µM SAHA response. activation, % at 6 µM. actives 0.56% (n = 360,000);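 active = activation above the average of all compounds screened plus 3 SD, cutoff fixed separately per campaign, cut at about 7.5% in these data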;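 also: 0% = DMSO wells and 100% = 10 µM SAHA wells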
Starred values were filed as active, the others as inactive; . = no result shown.

SMILES	PfM18AAP inh	Fh CTSL1 inh	SENP1 FRET inh	HDAC3 inh	AHR activator	GAA850 FXN act
O=c1oc2ccccc2cc1-c1nc2c(s1)CCc1ccccc1-2	-1	0	-23	4	71*	2
CCCC(=O)Nc1ccc(C(=O)Nc2cc(C(F)(F)F)ccc2Cl)cc1	-11	0	-2	-3	63*	-2
COc1ccc(-c2cc(OC)c3ccccc3n2)cc1	1	1	2	-50	60*	3
O=S(=O)(N=C1C=CC(=NS(=O)(=O)c2ccccc2)c2ccccc21)c1ccccc1	.	.	60*	.	.	-3
COc1ccc(NC(=O)C2(C)CCN2C(=O)C(C)C)cc1F (stereo unspecified)	.	.	2	.	.	0
Cc1ccc(NC(=O)/C=C2\NC(=O)CS2)cc1	3	7	3	3	61*	1
CCCc1cc(=O)[nH]c(SCC(=O)Nc2cc(S(=O)(=O)N3CCOCC3)ccc2Cl)n1	.	.	1	3	-2	-2
NC(=O)c1c(NC(=O)c2ccco2)sc2c1CCC2	0	0	-13	7	76*	-3
CCOC(=O)c1ccc(-n2ccnc2)c(NC(=O)c2ccc(Cl)cc2)c1	-9	-1	-2	0	53*	1
O=S(=O)(c1ccccc1)N(CC(O)Cn1c2ccccc2c2ccccc21)c1ccccc1 (stereo unspecified)	-2	0	-1	1	64*	-2
CCCS(=O)(=O)NC(=O)C1(C)CCCN(C(=O)c2c(OC)cccc2OC)C1 (stereo unspecified)	.	.	1	.	.	0
O=C(N/N=C\c1ccc(-c2ccccc2[N+](=O)[O-])o1)C1COc2cc3ccccc3cc2O1 (stereo unspecified)	5	-2	-6	14	33	1
c1ccc2c(c1)OCCOCCOc1ccccc1OCCOCCO2	10	1	2	-4	64*	0
CCC12C(=Nc3c(Cl)cccc31)C[C@@H]1CCN3C(=O)CCC[C@H]2[C@H]13 (stereo partly specified)	.	.	0	.	.	-1
Cc1ccc(NC(=O)CN2C(=O)NC(Cc3c[nH]c4ccccc34)C2=O)cc1 (stereo unspecified)	.	.	-2	-2	18	1
COC(=O)c1ccc(NC(=O)c2cc3sccc3n2C)cc1	1	2	-23	0	-5	0
O=c1cc(-c2cccc(F)c2)[nH]c2ccccc12	4	-6	-4	-2	61*	1
O=c1cc(C(F)(F)F)[nH]c(=S)n1-c1ccccc1	30*	3	-2	11	-1	0
O=C(Nc1cc(Cl)ccc1-n1cncn1)c1ccc([N+](=O)[O-])s1	2	0	-6	6	68*	-1
O=C(Nc1ccc(Cl)cc1)/C(=C/c1ccc([N+](=O)[O-])cc1)c1nc2ccccc2s1	-1	.	.	.	.	.
Cc1nc2ccc(C(=O)Nc3ccc4nc[nH]c4c3)cc2[nH]1	6	4	0	-1	18	-1
C/C(=N\NC(=O)c1ccc(N2CCCC2=O)cc1)c1ccc(O)cc1O	28*	1	-32	5	-4	0
O=C(C1CC1)N1CCN(S(=O)(=O)c2ccc3c(c2)OCCO3)CC1	4	-3	1	4	55*	3
Cc1ccc(SCC(=O)c2c(C)[nH]c3ccccc23)cc1	-4	-3	3	2	43	2
Cn1c2ccccc2c2ncn(CCCN3CCOCC3)c(=O)c21	-9	3	0	-11	50*	-1
SMILES	PfM18AAP inh	Fh CTSL1 inh	SENP1 FRET inh	HDAC3 inh	AHR activator	GAA850 FXN act
Cc1ccc2c(c1)N(C(=O)CCC(=O)NC1CCN(Cc3ccccc3)CC1)CC(C)O2 (stereo unspecified)	2	2	3	1	0	0
C/C(=N\NC(=S)Nc1cccc(C)c1)c1cc2ccccc2o1	-11	5	-22	-9	49*	3
COc1cc2c(cc1OC)-c1cc3ccc4c(c3c[n+]1CC2)OCO4	6	51*	30	3	43	0
Oc1ccc2ccccc2c1N=Nc1ccccc1F	0	2	3	2	50*	3
COc1ccc(-c2cc(C(=O)N3CCN(c4ccccc4O)CC3)c3ccccc3n2)cc1OC	31*	0	-1	0	40	0
CCOC(=O)Cn1c2ccccc2c2nc3ccccc3nc21	-5	0	-21	-2	16	1
COC(=O)c1[nH]c2ccc(F)cc2c1NC(=O)C1=COCCO1	5	4	3	-2	23	2
O=S(=O)(Nc1nc2ccccc2nc1N1CCc2ccccc2C1)c1ccc(Cl)cc1	-5	1	-11	-11	63*	5
CCOC(=O)Cc1nnc(Nc2cccc(C)c2)c2ccccc12	6	6	2	5	2	-1
Cc1ccc(NC(=O)NC(=O)CN2CCN(c3ccc(O)cc3)CC2)c(C)c1	30*	2	-1	0	8	0
CCOc1ccccc1C(=O)N/N=C/c1coc2ccc(C)cc2c1=O	8	.	0	8	.	-2
O=C(N/N=C/c1c(F)cccc1Cl)c1ccc(Cn2cc(Br)cn2)o1	-5	-2	1	2	49*	1
Cc1ccc(Nc2cc(=O)n(C)c(=O)[nH]2)cc1C	.	.	0	.	.	1
CC(=O)SC(C[N+](=O)[O-])c1cn(C(C)=O)c2ccccc12 (stereo unspecified)	14	-16	-6	3	63*	2
CCN(CC)C(=O)c1cccc(-c2csc(C(O)c3ccc(F)c(F)c3)n2)c1 (stereo unspecified)	.	.	0	.	.	-3
O=C(CN1C(=O)NC2(CCCC2)C1=O)Nc1ccccc1N1CCCC1	7	4	0	0	4	1
Cc1ccc2c(C(=O)CSc3ccccc3)c(C)[nH]c2c1	-8	-2	1	0	58*	4
CCn1c(O)c(/C=C2\C=NN=C2c2ccccc2)sc1=S	3	-2	-8	-1	-1	0
COc1ccccc1/C=C1\SC(=S)N(CCC(=O)NNC(=O)c2ccccc2O)C1=O	12	0	-10	5	56*	1
COC(=O)C1=C(C)NC(C)=C(C(=O)OC)C1c1ccc(-c2cccc([N+](=O)[O-])c2)o1	-19	-3	4	35*	3	6
Nn1c(COc2cccc(Cl)c2)nc2ccccc2c1=O	9	-7	2	2	58*	4
CN1/C(=C\C(=O)c2cccc([N+](=O)[O-])c2)Sc2ccccc21	12	7	0	-8	14	3
O=C(N/N=C/c1cccnc1)c1cc(-c2cccs2)nc2ccccc12	4	0	0	5	76*	-3
O=C(NCc1cccs1)Nc1cccc(Cl)c1	6	-1	2	5	5	4
COc1ccc(N2CCN(C(=O)c3ccc(-c4nc5ccccc5s4)o3)CC2)cc1	.	.	-28	9	69*	4
O=C(Nc1ccc(NC(=O)c2cccs2)c(Cl)c1)c1ccco1	-5	-2	-1	-1	64*	-1
O=C1C=CC(c2ccccc2)(c2ccccc2)CC1	.	.	0	.	.	-1
